Source: ChEMBL document CHEMBL1144451, “Polyamine-vectored iron chelators: the role of charge” (J Med Chem, 2005)

Columns and labels:
L1210 [1] = experiment: Ability to compete with [3H]SPD for the polyamine transport apparatus in L1210 cells; type: functional, cell-based, Mus musculus
L1210 [2] = experiment: Ratio of intracellular concentration to that of treatment concentration in L1210 cells; type: functional, Mus musculus
L1210 [3] = experiment: Inhibitory concentration against growth of murine L1210 cells at 96 hours; type: functional, cell-based; conditions: Mus musculus, L1210, 96 h
Method in brief: (§1)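 Proliferation of murine leukemia L1210 cells measured after 48 h or 96 h exposure. IC50 reported as the mean of at least two experiments. Variation from the mean was typically 10–25% for the 96-h values.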

[4] = Iron clearing efficiency in urine of rodents following a subcutaneous dosage of 450 umol/kg; type: ADME; conditions: rodentia, in vivo, sc
Method in brief: (§2)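 Bile-duct-cannulated rat model. Drug given sc at 450 µmol/kg, set for equivalent iron-binding capacity. Chelator-promoted iron excretion measured in both bile and urine. Multiple bile samples collected, so the kinetics of iron excretion could be followed.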

[5] = Iron clearing efficiency in bile of rodents following a subcutaneous dosage of 450 umol/kg; type: ADME; conditions: rodentia, in vivo, sc; method in brief: as §2
L1210 [6] = experiment: Inhibitory concentration against growth of murine L1210 cells at 48 hours; type: functional, cell-based; conditions: Mus musculus, L1210, 48 h; method in brief: as §1
[7] = Iron clearing efficiency in bile-duct-cannulated rodents following a subcutaneous dosage of 450 umol/kg; type: ADME; conditions: rodentia, in vivo, sc; method in brief: as §2
L1210 [8] = experiment: Intracellular concentration was determined in murine L1210 cells after treatment with 50 uM compound for 48 h; type: functional, cell-based; conditions: Mus musculus
Method in brief: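 Murine leukemia L1210 cells exposed to compound for 48 h unless otherwise indicated. Intracellular concentration expressed as pmol/10^6 cells; 10^6 untreated cells taken as about 1 µL volume. Mean of at least two or three experiments, variation typically less than 10%.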

L1210 [9] = experiment: Intracellular concentration was determined in murine L1210 cells after treatment with 30 uM compound for 48 h; type: functional, cell-based; conditions: Mus musculus
Method in brief: (§3)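 Murine leukemia L1210 cells exposed to the compound, 48 h unless another time is indicated. Intracellular level measured as pmol/10^6 cells. Converted to concentration using about 1 µL volume per 10^6 untreated cells.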

[10] = Iron clearing efficiency in urine of rodents following a subcutaneous dosage of 300 umol/kg; type: functional
Method in brief: (§4)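 Bile-duct-cannulated rats given a subcutaneous dose of 300 µmol/kg, equivalent in iron-binding capacity to 450 µmol/kg of the 3:1 ligands. Chelator-induced iron excretion measured in both bile and urine. Bile collected as multiple samples to follow excretion kinetics.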

L1210 [11] = experiment: Intracellular concentration was determined in murine L1210 cells after treatment with 100 uM compound for 48 h; type: functional, cell-based; conditions: Mus musculus; method in brief: as §3
[12] = Iron clearing efficiency in bile-duct-cannulated rodents following a subcutaneous dosage of 300 umol/kg; type: functional; method in brief: as §4
[13] = Iron clearing efficiency in bile of rodents following a subcutaneous dosage of 300 umol/kg; type: functional; method in brief: as §4
L1210 [14] = experiment: Intracellular concentration was determined in murine L1210 cells after treatment with 100 uM compound for 4 hrs; type: functional, cell-based; conditions: Mus musculus; method in brief: as §3
L1210 [15] = experiment: Intracellular concentration was determined in murine L1210 cells after treatment with 0.2 uM compound for 48 h; type: functional, cell-based; conditions: Mus musculus; method in brief: as §3
[16] = Iron clearing efficiency in bile-duct-cannulated rodents following a subcutaneous dosage of 450 umol/kg (iron excretion delayed until ~18 hours after administration); type: functional
L1210 [17] = experiment: Intracellular concentration was determined in murine L1210 cells after treatment with 100 uM compound for 48 hrs; type: functional, cell-based; conditions: Mus musculus; method in brief: as §3

Cc1c(O)c(=O)ccn1C [DEFERIPRONE]
Ki (L1210 [1]): > 500 µM
Ratio (L1210 [2]): 0.02
IC50 (L1210 [3]): 55 µM
Efficiency [4]: 26%
Efficiency [5]: 74%
IC50 (L1210 [6]): 46 µM
Efficiency [7]: 2.2%
Concentration (pmol/10E6 cells) (L1210 [8]): 1

CCNCCCNCCCCNCCCNCC [BIS(ETHYL)SPERMINE]
Ratio (L1210 [2]): 13.3
Concentration (pmol/10E6 cells) (L1210 [9]): 400

C[C@]1(C(=O)O)CSC(c2ccc(O)cc2O)=N1 [DEFERITRIN]
Ki (L1210 [1]): > 500 µM
Ratio (L1210 [2]): <0.5
IC50 (L1210 [3]): 20 µM
Efficiency [10]: 7%
IC50 (L1210 [6]): 19 µM
Concentration (pmol/10E6 cells) (L1210 [11]): < 50
Efficiency [12]: 1.1%
Efficiency [13]: 93%

C[C@]1(C(=O)O)CSC(c2ccc(OCCCCNCCCNCCCN)cc2O)=N1
Ki (L1210 [1]): 73 µM
Ratio (L1210 [2]): 0.7
IC50 (L1210 [3]): 40 µM
Efficiency [10]: 1%
IC50 (L1210 [6]): 40 µM
Concentration (pmol/10E6 cells) (L1210 [14]): 71
Efficiency [12]: 9.2%
Efficiency [13]: 99%

Cc1c(O)c(=O)ccn1CCCNCCCCNCCCN
Ki (L1210 [1]): 3.7 µM
Ratio (L1210 [2]): 1950
Efficiency [4]: 47%
Efficiency [5]: 53%
IC50 (L1210 [6]): 0.2 µM
Concentration (pmol/10E6 cells) (L1210 [15]): 390
Efficiency [7]: 1.8%
Efficiency [16]: <0.5%

FC(F)(F)CNCCCNCCCCNCCCNCC(F)(F)F
Ratio (L1210 [2]): <0.2
IC50 (L1210 [3]): > 100 µM
Concentration (pmol/10E6 cells) (L1210 [11]): < 20

COC(=O)c1ccc(C(=O)NCCCNCCCCNCCCN)cc1
Ki (L1210 [1]): 3.1 µM
Ratio (L1210 [2]): 4.3
IC50 (L1210 [3]): > 100 µM
IC50 (L1210 [6]): > 100 µM
Concentration (pmol/10E6 cells) (L1210 [17]): 430

CCOC(=O)[C@@]1(C)CSC(c2ccc(OCCCCNCCCNCCCN)cc2O)=N1
Ki (L1210 [1]): 5.7 µM
IC50 (L1210 [3]): 1.5 µM
Efficiency [10]: 3%
IC50 (L1210 [6]): 1.5 µM
Concentration (pmol/10E6 cells) (L1210 [14]): 2980
Concentration (pmol/10E6 cells) (L1210 [17]): 947
Efficiency [12]: 13.6%
Efficiency [13]: 97%

NCCCNCCCCNCCCNC(=O)c1ccc(C(=O)O)cc1
Ki (L1210 [1]): 27 µM
Ratio (L1210 [2]): <0.7
IC50 (L1210 [3]): > 100 µM
IC50 (L1210 [6]): > 100 µM
Concentration (pmol/10E6 cells) (L1210 [11]): < 70
